Molecules are shown by their SMILES. Unmarked numbers belong to inactive results.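 How the source made its calls: active means growth inhibition above 25% in both replicates, a cutoff set 3 SD above the mean; inconclusive means above 25% in only one replicate; inactive means the rest.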

This assay can be described thus: S. cerevisiae growth inhibition in permissive medium (OD615), pilot counter-assay for S. cerevisiae lifespan shortening project, permissive growth control (AID 705). Particulars: OD615, 24 h, at 10 µM, stronger effect = higher value. In short, it runs like this:
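assay system = Saccharomyces cerevisiae strain carrying genetically modified DeaD replicative-lifespan system | technique = absorbance (optical density) at 615 nm | buffer or medium = permissive raffinose/galactose medium | timing = cells pre-grown 4 h, then 24 h compound exposure, 30 °C humidified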
As to `CCOC(=O)c1c(C)n(C)c2ccc(OCC(N)=O)cc12`, the growth inhibition is -3.96%.

Take `CC(=O)NCC(=O)N(c1ccccc1)C1(C(=O)NC2CCCCC2)CCCCC1`: the growth inhibition was -3.84%.

With `C=CCNc1nc2c(c(=O)n(C)c(=O)n2C)n1CC(=C)C`, the growth inhibition is -1.17%.

`O=C(C1CC1)N1CCc2cc(Br)cc(S(=O)(=O)NCc3ccccn3)c21`: the growth inhibition is -8.05%.

In the case of `Cc1cccc(OCCn2c(=O)n(C)c3ccccc32)c1`, the growth inhibition is -9.27%.

Consider `COc1ccc(CCNc2nc(=O)[nH]nc2C)cc1OC`, for which the growth inhibition is -14.6%.

For the compound `COCCNC(=O)Cn1cnc2sc(C)c(S(=O)(=O)N3CCC(C)CC3)c2c1=O`, the growth inhibition was -5.23%.

Regarding `CNC(=O)N(C1=NCC(C)(C)S1)c1ccc(F)c(Cl)c1`, the growth inhibition was -4.53%.

Turning to `CN(C)CCNC(=O)c1ccc(CS(=O)(=O)c2ccc(Br)cc2)o1`, the growth inhibition was 3.18%.

For the compound `Cc1cc(NC(=O)c2ccccc2)sc1C`, the growth inhibition was -5.22%.

With `CCOC(=O)N1CCC(NC(=O)c2cc3c(-c4ccc(Cl)cc4)nn(C)c3s2)CC1`, the growth inhibition is -2.75%.

Turning to `O=C(CSc1ncnc2c1oc1ccccc12)NCc1ccc(F)cc1`, the growth inhibition is -0.505%.

As for `CCCCSC1=C(C#N)C(c2ccccc2C)CC(=O)N1` (stereo not drawn), the growth inhibition is -14.2%.

Take `CC(=O)NCC(=O)OCC(=O)c1ccc(C)cc1`: the growth inhibition is 1.93%.

For `CC1(C)Cc2c(C#N)c(NC3CCCCC3)nc(-c3ccco3)c2CO1`, the growth inhibition was -15.4%.

For the compound `CC(C)NC(=O)c1ccc(CS(=O)(=O)c2ccc(Br)cc2)o1`, the growth inhibition was 4.63%.

With `COC(=O)Cn1c(CN2CCN(c3ccc(F)cc3)CC2)nc2c1c(=O)n(C)c(=O)n2C`, the growth inhibition was -1.31%.

Turning to `CN1CCc2c(sc(NC(=O)c3ccc(S(=O)(=O)N4CCOCC4)cc3)c2C(N)=O)C1`, the growth inhibition was -5.07%.

For the compound `O=C(NCCn1ccc2ccccc21)c1ccc(S(=O)(=O)N2CCCCC2)cc1`, the growth inhibition is -12.5%.

On to `Cn1c(CNC(=O)c2ccc(F)cc2)nc2ccccc21`, for which the growth inhibition was -0.44%.

On to `CC1(C)CC(=O)C=C(NCCN2CCN(C(=O)Nc3ccc(Cl)c(Cl)c3)CC2)C1`, for which the growth inhibition is 13.1%.

Consider `CCc1ccc(S(=O)(=O)NCc2csc(-c3cccnc3)n2)s1`, for which the growth inhibition was -13.1%.

For `CC(=O)c1cccc(NC(=O)N2CCCC2C(=O)NCc2ccccc2)c1` (stereo not drawn), the growth inhibition was -6.55%.

The values are drawn from PubChem BioAssay.
